Assay results from different studies.
Protocols differ between the studies behind these lines. ≈ marks a conversion by molar mass, not a printed value.
Organism: Staphylococcus epidermidis

SMILES | effect on | technique | strain | time | measurement | value
O=C1NC(=S)N/C1=C\c1ccc(-c2ccc(N(c3ccccc3)c3ccccc3)cc2)c2ccccc12 | microbial growth | broth dilution | ATCC12228 | – | MIC | > 1000 µg/mL
O=S(=O)(O)c1cc(O)c(N=Nc2ccc3ccccc3c2O)c2ccccc12 | microbial growth | broth dilution | – | 24 h | MIC50 | 63 µM (≈ 24.8 µg/mL)
O=[N+]([O-])c1ccc(-c2nc3cccc(O)c3[nH]2)o1 | microbial killing | – | – | – | MBC | 1 µg/mL (≈ 4.08 µM)
O=C(O)CN1C(=O)/C(=C/c2ccc(-c3ccc(N(c4ccccc4)c4ccccc4)cc3)c3ccccc23)NC1=S | microbial growth | broth dilution | ATCC12228 | – | MIC | > 1000 µg/mL
C/C(=C\c1ccc(C#N)cc1)C(=O)Nc1ccc(C(=O)N[C@@H](CC(N)=O)C(=O)Nc2ccc(C(=O)Nc3ccc(C(=O)Nc4ccc(C(=O)O)cc4)c(O)c3OC(C)C)cc2)cc1 | microbial growth | – | DSM28765 | – | MIC | ≤ 0.03 µg/mL
Cc1c(NC(=O)CC2=NC(=O)CS2)c(=O)n(-c2ccccc2)n1C | microbial killing | broth dilution | – | – | MBC | 1 µg/mL (≈ 2.9 µM)
CC(C)Oc1c(NC(=O)c2ccc(NC(=O)[C@H](CC(N)=O)NC(=O)c3ccc(NC(=O)c4ccc(C#N)cc4)cc3)cc2)ccc(C(=O)Nc2ccc(C(=O)O)cc2)c1O | microbial growth | – | DSM28765 | – | MIC | ≤ 0.03 µg/mL
O=C1NC(=S)S/C1=C\c1ccc(-c2ccc(N(c3ccccc3)c3ccccc3)cc2)c2ccccc12 | microbial killing | broth dilution | ATCC12228 | – | MBC | > 1000 µg/mL
O=C(O)c1cn(C2CC2)c2cc(N3CCNCC3)c(F)cc2c1=O | microbial killing | broth dilution | – | – | MBC | 0.5 µg/mL (≈ 1.51 µM)
CN(C)[C@@H]1C(O)=C(C(N)=O)C(=O)[C@@]2(O)C(O)=C3C(=O)c4c(O)cccc4[C@@](C)(O)[C@H]3C[C@@H]12 | microbial growth | broth dilution | 12228 | – | MIC | 100 µM
CO[C@@H](C(N)=O)[C@H](NC(=O)c1ccc(NC(=O)c2ccc(C#N)cc2)cc1)C(=O)Nc1ccc(C(=O)Nc2ccc(C(=O)Nc3ccc(C(=O)O)cc3)c(O)c2OC(C)C)cc1 | microbial growth | – | DSM28765 | – | MIC | ≤ 0.03 µg/mL
O=C1NC(=S)N/C1=C\c1ccc(-c2ccc(N(c3ccccc3)c3ccccc3)cc2)cc1 | microbial growth | broth dilution | ATCC12228 | – | MIC | > 1000 µg/mL
N#CC(=Cc1ccccc1O)C1=NC(=O)C(=Cc2cn(-c3ccccc3)nc2-c2ccccc2)S1 | microbial killing | broth dilution | – | – | MBC | 0.25 µg/mL (≈ 0.527 µM)
O=[N+]([O-])c1ccc2c(N=Nc3c(O)ccc4ccccc34)c(O)cc(S(=O)(=O)O)c2c1 | microbial growth | broth dilution | – | 24 h | MIC50 | 250 µM (≈ 110 µg/mL)
